# This is a sample that favours compounds with a hit; in the whole collection about 2% have one here.
# Xi reactivation: activators of X-chromosome reactivation in mouse fibroblasts. XiGFP mouse fibroblasts, % GFP-positive cells imaging, 3 d; cells co-treated with 5-aza-dC sensitizer; scaled so ellipticine positive control = 100%. activation, % at 7.58 µM. 360,000 compounds, 0.055% hits;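 active = mean normalized replicate activation at least 10% and every replicate at or above 10%; inconclusive = only one of the two criteria met; inactive = mean below 10% and not all replicates reach 10%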;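 note: 0% = median of on-plate neutral control wells and 100% = ellipticine 6 µM median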
#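 material = 68-5-11 XiGFP fibroblast line | medium = DMEM plus 5-aza-dC sensitizer | schedule = 3 days compound exposure | benchmarks = positive control ellipticine, 6 µM final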
# Casp6 inh: caspase-6 (human) enzyme inhibition | inhibition, % at 12.5 µM | 350,000 compounds, 0.53% hits | purified caspase-6, Z-VEID-R110 cleavage fluorescence | P55212 | AID 686996;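 active = mean inhibition across replicates at least about 35%, with every replicate also reaching that limit, limit read from the data; inconclusive = only one of the two criteria met; inactive = neither criterion met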;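 note: 0% = median of neutral control wells and 100% = no fluorescence left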
# Target sequence (P55212 24-179 limits assumed): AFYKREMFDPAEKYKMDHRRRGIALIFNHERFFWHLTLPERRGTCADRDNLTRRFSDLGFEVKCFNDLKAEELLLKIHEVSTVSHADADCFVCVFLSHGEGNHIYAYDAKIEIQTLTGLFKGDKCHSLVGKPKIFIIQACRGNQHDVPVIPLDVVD
# Target sequence (P55212 194-293 limits assumed): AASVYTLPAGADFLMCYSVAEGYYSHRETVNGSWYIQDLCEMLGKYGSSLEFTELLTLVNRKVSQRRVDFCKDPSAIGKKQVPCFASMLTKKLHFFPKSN
# CaV13 FRET inh: Primary screen for inhibitors of IQ motif and Ca2+-dependent inactivation inhibitor domain binding in CACNA1D, Förster resonance energy transfer in living cells, …; inhibition, % at 12.3 µM; 340,000 compounds, 0.098% hits; AID 743397; HEK cells, CFP/YFP FRET ICDI-IQ, plate reader, 10 min; percent FRET-ratio fall versus neutral wells;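 active = mean replicate inhibition of at least 30% and at least 1% of replicates passing that level; inconclusive = only one of the two criteria is met; inactive = neither criterion is met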;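 note: 0% = median of the neutral control wells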
# DENV2 CPE rescue: protects cells from dengue virus 2 cytopathic effect | 350,000 compounds, 1.7% hits | DENV2-infected cells, cytopathic effect rescue, plate reader | CPE inhibition, % at 9.99 µM; in the data active = CPE inhibition above about 20%, passing the limit was not always enough; inconclusive = no clear call, values can overlap the other calls; tested in BHK-21 cells;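 note: 0% = median of neutral control wells and 100% = median of positive control wells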
# FN deposit inh: fibronectin deposition inhibition | AH1F fibroblasts, Alexa488-fibronectin deposition fluorescence, overnight | inhibition, % at 12.6 µM | 350,000 compounds, 0.086% hits;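 active = mean inhibition across replicates of 30% or more, regardless of how many single replicates reach that level; inconclusive = mean under 30% yet at least half of replicates reach 30%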;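 note: positive control wells lacked labelled fibronectin entirely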
#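 Material: AH1F fibroblast monolayer depositing Alexa488-labelled fibronectin into matrix / Amount: 10000 AH1F cells per well / Signal: fluorescence 485/525 nm / Medium: DMEM, 2% serum / Compound: single dose, pinned / Incubation: 1 h cell adhesion before compound, then overnight fibronectin incubation / Reagent: Alexa488-FN, 24 nM final / Read-out: inhibition of fibronectin deposition signal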
# Numbers without * were called inactive; ? = inconclusive; nt = no result shown; + = active, no number; ! = not active in a repeat.
SMILES,Xi reactivation,Casp6 inh,CaV13 FRET inh,DENV2 CPE rescue,FN deposit inh
O=C1N/C(=C/c2cccn2-c2ccc(F)cc2)C(=O)N1Cc1ccccc1F,nt,nt,-10,nt,nt
NS(=O)(=O)c1cc(C(=O)NC2CCSc3ccccc32)ccc1Cl (stereo not drawn),0,80*,-3,6,-3
C[C@@H]1CN([C@H](C)CO)C(=O)c2cccc(N(C)C)c2O[C@@H]1CN(C)Cc1ccncc1,0,4,nt,10,1
O=C(NCC[C@H]1CC[C@H](NC(=O)C2CCCC2)[C@H](CO)O1)c1cc(Cl)cc(Cl)c1,0,0,nt,3,nt
O=C(COC(=O)c1cccc(Br)c1)NCc1ccco1,0,65*,-3,5,3
COc1cccc(-c2ccc([C@@H]3[C@@H](CO)N4CCCCN(S(=O)(=O)c5cn(C)cn5)C[C@H]34)cc2)c1,0,-3,nt,73*,nt
CC1=C(C#N)c2nc(N)c(C#N)c(C)c2/C1=C\c1ccc(-c2ccccc2C(=O)O)o1,0,54*,-12,-4,-1
O=C(Nc1cc2c(oc1=O)CCCC2=O)c1cccc(Cl)c1,nt,nt,-5,nt,2
C[C@@H]1CN([C@H](C)CO)C(=O)CCCn2cc(nn2)CO[C@H]1CN(C)S(=O)(=O)c1cccc(F)c1,0,-3,-6,-6,0
C[C@H](CO)N1C[C@H](C)[C@H](CN(C)Cc2ccc(Cl)c(Cl)c2)Oc2ccc(NC(=O)Cc3ccccc3)cc2CC1=O,0,0,nt,-17,nt
C[C@H]1CN([C@@H](C)CO)C(=O)Cc2cc(NS(=O)(=O)c3cccs3)ccc2O[C@H]1CN(C)Cc1ccc2c(c1)OCO2,0,-2,nt,104*,nt
COc1ccc([N+](=O)[O-])cc1NC(=O)CS(=O)(=O)c1ccc(C)cc1,0,-1,-4,-10,1
CN1CCc2c(sc(NC(=O)C3CCCCC3)c2C(N)=O)C1,0,-3,+,11,-8
C[C@@H]1CCCCO[C@H](CN(C)C(=O)C2CCCCC2)[C@@H](C)CN([C@@H](C)CO)C(=O)c2cc(NC(=O)CCC(F)(F)F)ccc2O1,0,0,nt,-7,nt
C[C@H](CO)N1C[C@H](C)[C@@H](CN(C)Cc2ccc(-c3ccccc3)cc2)Oc2ccc(NC(=O)Cn3cnnn3)cc2CC1=O,0,0,nt,2,nt
COc1ccc(-c2cc(N3C(=O)Nc4ccccc4N3O)n[nH]2)cc1OC,0,2,-5,38*,-5
COc1cccc(S(=O)(=O)N[C@@H]2C=C[C@H](CC(=O)NC3Cc4ccccc4C3)O[C@H]2CO)c1,0,-5,nt,-4,10
Cc1noc(C)c1S(=O)(=O)Nc1ccc2c(c1)C(=O)N([C@H](C)CO)C[C@@H](C)[C@H](CN(C)Cc1ccc(C(=O)O)cc1)OCCCC[C@@H](C)O2,0,-2,nt,12,-17
O=C(COC(=O)/C=C/c1ccco1)Nc1ncc(C(F)(F)F)cc1Cl,0,53*,-5,?,4
CCCCNC(=O)c1nc(C2CCN(S(=O)(=O)c3ccccc3)CC2)oc1-c1cccc(C(F)(F)F)c1,1,-1,-6,?,3
COc1ccccc1-c1ccc2c(c1)[C@H]1[C@H](CCN1S(=O)(=O)c1cccc(C)c1)[C@H](CO)N2,0,1,nt,?,5
CC(=O)c1cccc(NC(=S)N2CCN(S(=O)(=O)c3ccccc3)CC2)c1,0,-4,-8,69*,-3
C[C@H](CO)N1C[C@H](C)[C@H](CN(C)Cc2ccc(C(F)(F)F)cc2)Oc2ccc(N(C)C)cc2C1=O,0,-4,nt,40*,-4
O=c1cc(-c2cccc(F)c2)[nH]c2ccccc12,0,-1,-8,36*,-8
COc1ccc(S(=O)(=O)Nc2ccc3c(c2)CC(=O)N([C@H](C)CO)C[C@H](C)[C@H](CN(C)C(=O)Nc2c(C)noc2C)O3)cc1,0,1,nt,nt,7
SMILES,Xi reactivation,Casp6 inh,CaV13 FRET inh,DENV2 CPE rescue,FN deposit inh
COc1ccc2c(C#N)c3ccccn3c2c1,0,62*,-2,1,5
C[C@@H]1CN([C@H](C)CO)C(=O)CCCn2nncc2CO[C@@H]1CN(C)C(=O)Cc1ccccc1,1,-6,-6,33*!,-7
CCC1=C2CC[C@H]3C(=O)N(C)C(=O)[C@H]3[C@H]2[C@@]2(Cc3ccccc3)C(=NCCOC)OC(=O)N2C1=O,0,5,-9,40*,19
C[C@@H]1CN([C@H](C)CO)C(=O)c2cc(-c3cccc(F)c3)cnc2O[C@@H]1CN(C)C(=O)c1cnccn1,0,1,nt,-1,nt
CCNC[C@@H]1[C@@H](c2ccc(-c3ccc(F)cc3)cc2)[C@H](CO)N1S(C)(=O)=O,0,nt,nt,nt,-8
CN(C)C(=O)CSc1nc2ccc(C(=O)c3ccccc3)cc2[nH]1,0,-2,62*,3,4
Cc1ccc(NC(=O)CN2C(=O)S/C(=C\c3cc(Cl)c(OCC(=O)O)c(Cl)c3)C2=O)cc1,0,39*,-19,2,-1
CCCCC[C@@H](/C=C/C1C(=O)C=C[C@H]1C/C=C\CCCC(=O)OC)OC(C)=O (stereo partly drawn),0,18,-7,25*,4
COCC(=O)N1C[C@H](C)[C@H](OC)CN(C)C(=O)c2cc(NC(=O)c3ccc(OC)cc3)ccc2OC[C@@H]1C,0,nt,nt,12,-9
CCCC#Cc1cnc2c(c1)C(=O)N([C@@H](C)CO)C[C@H](C)[C@H](CN(C)C(=O)c1ccc3c(c1)OCO3)O2,-1,1,nt,-3,-6
CCC(=O)Nc1sc2c(c1C(N)=O)CCN(Cc1ccccc1)C2,0,0,48*,6,8
C[C@@H]1CN([C@H](C)CO)C(=O)c2cc(NC(=O)CCCN(C)C)ccc2O[C@H]1CN(C)S(=O)(=O)c1cn(C)cn1,0,3,nt,6,nt
COc1ccc(NC(=O)N(C)C[C@H]2Oc3c(NS(=O)(=O)c4ccc(Cl)cc4)cccc3C(=O)N([C@H](C)CO)C[C@H]2C)cc1,0,-6,nt,49*,-1
COc1ccc(NC(=O)N(C)C[C@@H]2Oc3c(NS(=O)(=O)c4ccc(OC)cc4)cccc3C(=O)N([C@@H](C)CO)C[C@@H]2C)cc1,0,-2,nt,7,nt
O=C(Nc1ccc2oc(=O)ccc2c1)c1ccc(-c2cccc([N+](=O)[O-])c2)o1,0,-10,-17,27*,16
O=C(c1ccccc1Cc1ccccc1)N1CCN(S(=O)(=O)c2ccccc2)CC1,0,2,nt,68*,nt
C[C@H](CO)N1C[C@H](C)[C@@H](CN(C)Cc2cccnc2)Oc2cc(Br)ccc2S1(=O)=O,0,-3,nt,45*!,-8
OC(CN1CCN(c2cccc(Cl)c2)CC1)c1ccc(F)cc1 (stereo not drawn),0,-1,-4,49*,4
O=C(NC(=S)N1CCN(c2ccccc2)CC1)c1c(F)cccc1F,0,2,-5,75*,8
CO[C@H]1CN(C)C(=O)c2cc(NS(=O)(=O)c3ccccc3)ccc2OC[C@H](C)N(C)C[C@H]1C,0,-1,nt,27*,0

# High-throughput results: PubChem, Broad Institute
